From PMC10841594 (Cell chemical biology, 2023)
Each block holds one molecule with its values, some of them ahead of it.

Assays:
[1] = Cell-free metal selectivity assay; assay type: biochemical
[2] = tested on: ferroportin; assay: Immunohistochemical staining for ferroportin; assay type: in vivo, mouse; conditions: for ferroportin staining in liver vs untreated controls: livers of the mice imaged with FeAL-1
Procedure, shortened: (§1)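 Tissues fixed in 4% paraformaldehyde, paraffin-embedded and cut into 4-µm sections. Liver, heart and tumor sections stained with anti-4-HNE (1:500) or anti-ferroportin (1:500). Liver and heart came from imaged mice: untreated, hepcidin 50 µg/mouse/day for 3 days, or doxorubicin 10 mg/kg IP once 5 days prior. Staining intensity quantified by IHC Profiler in ImageJ (liver/heart n=3 per condition).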

[3] = tested on: 4-hydroxynonenal (4-HNE); assay: Immunohistochemical staining for 4-HNE; assay type: in vivo, mouse
Procedure, shortened: as §1

[4] = tested on: non-heme iron; conditions: DOX-treated mice, ex vivo methodology ref 16; cited from earlier work
[5] = Storage stability of FeAL-1 powder; assay type: physicochemical; conditions: stored as a powder at −20 °C under argon
[6] = UPLC-MS Fe2+-fragmentation assay
Procedure, shortened: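 Test compound at 40 µM final in 50 mM Tris-HCl pH 7.4/DMSO (9:1) with sodium ascorbate and ascorbic acid, each 2 mM final. Held 1 min at 37 °C, then sampled as the hemin-free control. Hemin added to 400 µM final and the mixture stirred at 37 °C. Aliquots taken at set time points over 62 min and analysed by UPLC-MS with UV at 303 nm.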

[7] = tested on: MiaPaca2-luc cells; assay: Cellular assay comparing FeAL-1 and ICL-1 response; assay type: cell-based, human; conditions: 20 μM probe, FAC 2 hours, imaged after 15 min
[8] = tested on: SW-1990-luc cells; assay: Cellular assay comparing FeAL-1 and ICL-1 response; assay type: cell-based, human; conditions: 20 μM probe, FAC 2 hours, imaged after 15 min
[9] = tested on: luciferase-expressing PDA and colon cancer cell lines; assay: Cellular bioluminescence assays with FAC, BPY or hepcidin pre-treatment; assay type: cell-based
Procedure, shortened: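 Cells stably expressing firefly/Renilla luciferase (lentiviral, puromycin-selected) in DMEM with 10% FBS, plated to reach 75% confluence and assayed two days after plating. Serum-free DMEM with FAC for 60 min at 37 °C, optionally BPY for 30 min. Hepcidin-25 (1, 2, 4 µg/mL) given 16 h beforehand. Probe at 75 µM in Ca/Mg-free HBSS for 25 min, IVIS imaging at 30 min. D-luciferin (25 µM, 5 min) control.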

[10] = Pharmacokinetic study, plasma LC-MS/MS; assay type: in vivo, C57BL6 mice; conditions: C57BL/6, mouse, ip, 20 mg/kg
Procedure, shortened: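 Healthy C57BL/6 mice received a single IP dose at 20 mg/kg (2.5 mL/kg; 15 mice per group). Composite plasma sampling, n=3 per timepoint: orbital bleed under isoflurane at 5, 10, 15, 30 and 45 min, then terminal vena cava bleed under CO2 at 1, 2, 3, 4 and 7 h. Blood collected into EDTA and centrifuged to plasma.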

[11] = tested on: MIA PaCa-2 tumors; assay: Dual-reporter orthotopic PDA xenograft imaging with FeAL-1; assay type: in vivo, mouse
[12] = tested on: SW1990 tumors; assay: as above; assay type: in vivo, mouse
[13] = tested on: FC1245 tumors; assay: as above; assay type: in vivo, mouse
[14] = untreated tumor-bearing mice, FeAL-1 36 mg/kg IP
[15] = hepcidin 50 μg/mouse for three days

Molecule: O=C(O)[C@H]1CSC(c2nc3ccc(O)cc3s2)=N1 [D-luciferin]
luminescent response of D-luciferin with increasing Fe^2+ ([1]; control experiment, D-luciferin instead of FeAL-1): not affected by increasing concentrations of Fe^2+

4-HNE staining in heart tissue vs untreated controls [3]: increased 4-HNE staining | 4-HNE staining in liver vs control group [3]: increased staining for 4-HNE
Molecule: COc1cccc2c1C(=O)c1c(O)c3c(c(O)c1C2=O)C[C@@](O)(C(=O)CO)C[C@@H]3O[C@H]1C[C@H](N)[C@H](O)[C@H](C)O1 [DOX, doxorubicin]
ferroportin staining in liver vs untreated controls [2]: reduced ferroportin staining | elevation of non-heme iron in liver, spleen, kidneys and blood [4]: ≤ 2 fold

Molecule: CN(CCN(C)C(=O)O[C@@H]1CCC[C@]2(C1)OOC1(O2)C2CC3CC(C2)CC1C3)C(=O)Oc1ccc2nc(C3=N[C@@H](C(=O)O)CS3)sc2c1 (stereo partly drawn) [FeAL-1, (S)-2-(6-(((2-(((((R,R)-dispiro[adamantane-2,3’-[1,2,4]trioxolane-5’,1’’-cyclohexan]-3’’-yl)oxy)carbonyl)(methyl)amino)ethyl)(methyl)carbamoyl)oxy)benzo[d]thiazol-2-yl)-4,5-dihydrothiazole-4-carboxylic acid]
stability on storage [5]: stable over several months | stability in assay media lacking hemin ([6]; control without hemin): stable in assay media lacking hemin | time point by which FeAL-1 is completely consumed ([6]; reaction media containing ferrous hemin, 37 °C): ≤ 1 min | time point at which released D-luciferin is detected ([6]; reaction media containing ferrous hemin, second time point): 12 min | luminescence response with Fe^2+ as ferrous ammonium sulfate (FAS) ([1]; 2.5 μM FeAL-1, 2 hours incubation, then 10 μg/mL luciferase): robust luminescence response | iron-dependent luminescent response compared with ICL-1 [7]: stronger iron-dependent luminescent response from FeAL-1 than from ICL-1 | iron-dependent luminescent response compared with ICL-1 [8]: stronger iron-dependent luminescent response from FeAL-1 than from ICL-1 | bioluminescent signal in response to FAC supplementation ([9]; larger panel of cell lines): robust bioluminescent signal | bioluminescence response with BPY iron chelator treatment ([9]; with or without FAC): expected reduction in bioluminescence response | Cmax [10]: 5.91 µM | Tmax [10]: 1 h | normalized FeAL-1 Fluc/Rluc response [11, 14]: ~ 2.1 | normalized luminescence signal in tumor relative to healthy liver ([11]; vs livers of non-tumor bearing mice): ~ 10 fold | normalized FeAL-1 Fluc/Rluc response [12, 14]: ~ 1.7 | normalized FeAL-1 Fluc/Rluc response [13, 14]: ~ 0.7

Molecule: hepcidin: hepatic peptide hormone, negative regulator of the iron export protein ferroportin
effect of hepcidin pre-treatment on FeAL-1 signal ([9]; hepcidin 1, 2 and 4 μg/mL, 16 hours, FeAL-1 75 μM): corresponding increase in FeAL-1 signal across all cell lines | FeAL-1 Fluc/Rluc response after hepcidin pre-treatment [11, 15]: ~ 5 | FeAL-1 Fluc/Rluc response, hepcidin-treated vs untreated controls [11, 15]: 2–3 fold | FeAL-1 Fluc/Rluc response after hepcidin pre-treatment [12, 15]: ~ 5 | FeAL-1 Fluc/Rluc response, hepcidin-treated vs untreated controls [12, 15]: 2–3 fold | effect of hepcidin treatment on tumor LIP [13, 15]: measurably increased LIP in FC1245 tumors | tumoral ferroportin expression vs untreated control animal ([2]; FC1245 tumors, single comparison): decreased tumoral ferroportin expression | ferroportin staining in liver vs untreated controls [2]: reduced ferroportin staining | 4-HNE staining of tumors, treated vs untreated controls ([3]; FC1245 tumors): not significantly different | 4-HNE staining in heart tissue vs untreated controls [3]: but not hepcidin-treated mice, showed increased 4-HNE staining | 4-HNE staining in liver vs control group [3]: increased staining for 4-HNE
